Assay results from ChEMBL document CHEMBL1156396, “Antifungal alkyl amino alcohols from the tropical marine sponge Haliclona n. sp” (2001).
Activity calls are given as the source filed them. The calls are words filed in the database; no cut-off is given here.

Tests used:
[1] = tested on: Amorphotheca resinae; test: Antifungal activity against Cladosporium resinae at 0.12 mg after 24 hrs by paper disk assay; assay type: functional; settings: for zone of inhibition at 120 µg/disc: read-out: IZ
Summary of the method: (§1)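 Paper disk diffusion: 6 mm diameter disks loaded with 0.12 mg test substance, placed on plates seeded with the test organism and incubated 24 h at 28 °C; activity scored as diameter of growth-inhibition zone (mm).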

[2] = tested on: Bacillus subtilis; test: Antibacterial activity against Bacillus subtilis at 0.12 mg after 24 hrs by paper disk assay; assay type: functional; summary of the method: as §1
[3] = tested on: Trichophyton mentagrophytes; test: Antifungal activity against Trichophyton mentagrophytes at 0.12 mg after 24 hrs by paper disk assay; assay type: functional; settings: for zone of inhibition at 120 µg/disc: read-out: IZ; summary of the method: as §1
[4] = tested on: Escherichia coli; test: Antibacterial activity against Escherichia coli at 0.12 mg after 24 hrs by paper disk assay; assay type: functional, organism-based; summary of the method: as §1
[5] = tested on: Candida albicans; test: Antifungal activity against Candida albicans at 0.12 mg after 24 hrs by paper disk assay; assay type: functional, organism-based; summary of the method: as §1

Row | SMILES | inhibition zone (IZ) [1] | zone of inhibition at 120 µg/disc ([2]; read-out: IZ) | inhibition zone (IZ) [3] | inhibition zone (IZ) [4] | inhibition zone (IZ) [5] | inhibition zone (IZ) [2] | zone of inhibition at 120 µg/disc [1] | zone of inhibition at 120 µg/disc [3]
1 | C=CCCCCCCCCC[C@@H](OC(C)=O)[C@H](C)NC(C)=O [DIACETYL HALAMINOL A] | inactive | 7 mm | inactive | inactive | inactive | – | – | –
2 | CCCCCCCC/C=C\C[C@@H](O)[C@H](C)N | Active | – | Active | Active | Active | Active | – | –
3 | C=CCCCCCCCCC[C@@H](O)[C@H](C)NC(C)=O | inactive | – | inactive | inactive | inactive | inactive | – | –
4 | C=CCCCCCCC[C@@H](O)[C@H](C)N [HALAMINOL B] | – | – | – | Active | Active | Active | 10 mm | 10 mm
5 | C=CCCCCCCCCC[C@@H](O)[C@H](C)N [HALAMINOL A] | – | – | – | Active | Active | Active | 10 mm | 10 mm
